Data on 44 compounds can be found in ChEMBL document CHEMBL3352717, “Identification of the first inhibitor of the GBP1:PIM1 interaction. Implications for the development of a new class of anticancer agents against paclitaxel resistant cancer cells” (J Med Chem, 2014).

A word on the inhibition: it is the percentage by which the read-out fell short of the control.

Active and inactive are the calls of the source. No cut-off for these calls is given here.

The target of the first test is T1, Interferon-induced guanylate-binding protein 1/Serine/threonine-protein kinase pim-1 (Homo sapiens) (UniProt P11309+P32455). As to the kind of experiment: Inhibition of GBP1 (unknown origin)-PIM1 (unknown origin) interaction by SPR analysis. In kind it is protein assay.
T1 sequence (P11309 whole entry, looked up): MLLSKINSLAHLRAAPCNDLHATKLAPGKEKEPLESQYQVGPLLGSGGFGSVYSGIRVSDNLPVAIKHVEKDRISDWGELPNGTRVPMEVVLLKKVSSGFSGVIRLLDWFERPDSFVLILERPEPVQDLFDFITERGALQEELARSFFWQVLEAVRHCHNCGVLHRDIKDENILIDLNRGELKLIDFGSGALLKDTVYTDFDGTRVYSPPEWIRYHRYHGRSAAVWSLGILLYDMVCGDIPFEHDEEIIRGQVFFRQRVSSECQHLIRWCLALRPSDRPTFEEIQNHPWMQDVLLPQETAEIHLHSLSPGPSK
T1 sequence (P32455 whole entry, looked up): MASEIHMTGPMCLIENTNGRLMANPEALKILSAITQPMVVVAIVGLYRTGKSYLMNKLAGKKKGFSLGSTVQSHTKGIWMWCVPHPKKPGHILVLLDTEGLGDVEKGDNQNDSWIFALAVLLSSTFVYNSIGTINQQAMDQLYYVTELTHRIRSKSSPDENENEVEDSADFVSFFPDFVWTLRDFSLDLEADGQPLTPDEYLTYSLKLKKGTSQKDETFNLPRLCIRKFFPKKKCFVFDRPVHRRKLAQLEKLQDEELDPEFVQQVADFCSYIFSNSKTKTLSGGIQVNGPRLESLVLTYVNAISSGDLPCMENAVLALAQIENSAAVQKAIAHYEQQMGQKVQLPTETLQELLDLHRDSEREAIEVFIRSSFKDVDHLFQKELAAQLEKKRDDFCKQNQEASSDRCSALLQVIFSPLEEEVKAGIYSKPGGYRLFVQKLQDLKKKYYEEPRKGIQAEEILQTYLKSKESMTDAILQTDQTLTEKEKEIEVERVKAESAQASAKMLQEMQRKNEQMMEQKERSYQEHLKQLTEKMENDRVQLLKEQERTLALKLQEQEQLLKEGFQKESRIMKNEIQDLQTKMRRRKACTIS
Conditions: not given
A digest of the protocol: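 Recombinant PIM1 (50 μg/mL in acetate buffer pH 5.5) amine-coupled to GLM chip via EDC/S-NHS (~2000 RU); compound (0.1, 1, 10, 100 nM) co-injected with GBP1 280 nM in TBST, 30 μL/min, 120 s, 15 min dissociation; DMSO 0.2% v/v. CA 280 nM negative control. % inhibition = RU with compound over GBP1-alone maximum; runs at least three times.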
(SPR reads the build-up and loss of mass on a sensor chip optically.)
Take `COc1ccc2c(c1)N(CCO)C1=C(C(=O)OC1)C2c1ccccc1` (configuration not stated): the inhibition result is “Dose-dependent effect”.

The target of a further test is T1, Interferon-induced guanylate-binding protein 1/Serine/threonine-protein kinase pim-1 (Homo sapiens). The test can be described thus: Inhibition of GBP1-PIM1 interaction in human SKOV3 cells at 100 nM after 3 hrs by co-immunoprecepitation method. It counts as cell-based. The conditions noted are these: SK-OV-3. Put shortly:
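SKOV3 cells treated 3 h with compound; cells scraped, lysed, PIM1 immunoprecipitated (anti-IgG negative control); co-precipitated GBP1 detected by Western blot with anti-GBP1 (67 kD band, antibodies 1:200 in 5% milk–TBST). Bands quantified by densitometry; DMSO vehicle control.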
Consider `COc1ccc2c(c1)N(CCO)C1=C(C(=O)OC1)C2c1ccccc1` (configuration not stated), for which the inhibition result was “Active”.
As for `COc1ccc2c(c1)N(CCO)C1=C(C(=O)OC1)C2c1cc(OC)c(OC)c(OC)c1` (configuration not stated), the inhibition entry was “inactive”.

The next test has the same target. The test can be described thus: Inhibition of GBP1 (unknown origin)-PIM1 (unknown origin) interaction at 100 nM by SPR analysis. In kind it is protein assay.
Conditions: not given
Put shortly:
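Recombinant PIM1 amine-coupled (50 μg/mL in acetate pH 5.5, ~2000 RU) on an EDC/S-NHS-activated GLM chip; blank acetate-treated channel as reference. Compound co-injected with GBP1 280 nM in TBST, 30 μL/min for 120 s, 15 min dissociation. Carbonic anhydrase 280 nM was the negative control. % inhibition = RU with compound over RU with GBP1 alone; runs done at least three times.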
Regarding `COc1ccc(C2C3=C(COC3=O)N(CCO)c3cc4c(cc32)OCCO4)cc1OC` (configuration not stated), the inhibition result was “inactive”.
On the same count and under the same terms, the same measure for `O=C1OCC2=C1C(c1ccc(Cl)c(Cl)c1)c1cc3c(cc1N2CCO)OCCO3` (configuration not stated): “inactive”; for `COc1cc(C2C3=C(COC3=O)N(CCO)c3cc4c(cc32)OCCO4)cc(OC)c1OC` (configuration not stated): “inactive”; for `COc1cc2c(cc1OC)N(CCO)C1=C(C(=O)OC1)C2c1cccc(Cl)c1` (configuration not stated): 10%.
Same read-out and setting: in the case of `COc1ccc(C2C3=C(COC3=O)N(CCO)c3cc4c(cc32)CCC4)cc1` (configuration not stated) it was “inactive”; in that of `COc1ccc(C2C3=C(COC3=O)N(CCO)c3cc4c(cc32)OCO4)cc1` (configuration not stated), “inactive”.
Still for that read-out and setting: in the case of `COc1cc2c(cc1OC)N(CCO)C1=C(C(=O)OC1)C2c1cccc(Br)c1` (configuration not stated) it was 10%; in that of `COc1ccc(C2C3=C(COC3=O)N(CCO)c3cc(OC)c(OC)cc32)cc1` (configuration not stated), “inactive”; in that of `COc1ccc2c(c1)N(CCO)C1=C(C(=O)OC1)C2c1ccccc1` (configuration not stated), 65%.
`CCc1ccc2c(c1)N(CCO)C1=C(C(=O)OC1)C2c1cccc(Cl)c1` (configuration not stated): the inhibition was found to be 10%.
Still for that read-out and setting: the same measure for `O=C1OCC2=C1C(c1ccccc1)c1cc3c(cc1N2CCO)OCCO3` (configuration not stated): “inactive”; for `COc1ccc(C2C3=C(COC3=O)N(CCO)c3cc4c(cc32)CCC4)cc1OC` (configuration not stated): “inactive”; for `O=C1OCC2=C1C(c1ccccc1)c1cc3c(cc1N2CCO)CCC3` (configuration not stated): “inactive”.
The same measure, in the same setting: the same measure for `O=C1OCC2=C1C(c1cccc(Cl)c1)c1cc3c(cc1N2CCO)OCCO3` (configuration not stated): “inactive”.
Still for that read-out and setting: the same measure for `COc1cc(C2C3=C(COC3=O)N(CCO)c3cc4c(cc32)CCC4)cc(OC)c1OC` (configuration not stated): “inactive”.
On to `COc1cc2c(cc1OC)N(CCO)C1=C(C(=O)OC1)C2c1cc(OC)c(OC)c(OC)c1` (configuration not stated), for which the inhibition was 10%.
On the same count and under the same terms, the same measure for `COc1cccc(C2C3=C(COC3=O)N(CCO)c3cc(OC)ccc32)c1` (configuration not stated): 10%; for `COc1cccc(C2C3=C(COC3=O)N(CCO)c3cc4c(cc32)OCO4)c1` (configuration not stated): “inactive”; for `COc1cc2c(cc1OC)N(CCO)C1=C(C(=O)OC1)C2c1ccccc1` (configuration not stated): “inactive”.
Still for that read-out and setting: the same measure for `CCc1ccc2c(c1)N(CCO)C1=C(C(=O)OC1)C2c1cccc(Br)c1` (configuration not stated): “inactive”; for `CCc1ccc2c(c1)N(CCO)C1=C(C(=O)OC1)C2c1ccccc1` (configuration not stated): “inactive”.
The same measure, in the same setting: in the case of `COc1cc2c(cc1OC)N(CCO)C1=C(C(=O)OC1)C2c1ccc(Cl)c(Cl)c1` (configuration not stated) it was “inactive”; in that of `COc1cc(C2C3=C(COC3=O)N(CCO)c3cc4c(cc32)CCC4)cc(OC)c1O` (configuration not stated), “inactive”; in that of `O=C1OCC2=C1C(c1cccc(Br)c1)c1cc3c(cc1N2CCO)CCC3` (configuration not stated), “inactive”.
Consider `COc1cccc(C2C3=C(COC3=O)N(CCO)c3cc4c(cc32)OCCO4)c1` (configuration not stated), for which the inhibition entry is “inactive”.
The same measure, in the same setting: the same measure for `COc1cccc(C2C3=C(COC3=O)N(CCO)c3cc(OC)c(OC)cc32)c1` (configuration not stated): 10%; for `O=C1OCC2=C1C(c1ccc(Cl)c(Cl)c1)c1cc3c(cc1N2CCO)CCC3` (configuration not stated): “inactive”; for `O=C1OCC2=C1C(c1cccc(Br)c1)c1cc3c(cc1N2CCO)OCCO3` (configuration not stated): “inactive”.
Still for that read-out and setting: the same measure for `COc1cc(C2C3=C(COC3=O)N(CCO)c3cc4c(cc32)OCCO4)cc(OC)c1O` (configuration not stated): “inactive”.
Consider `COc1cc(C2C3=C(COC3=O)N(CCO)c3cc4c(cc32)OCO4)cc(OC)c1O` (configuration not stated), for which the inhibition entry is “inactive”.
The same measure, in the same setting: in the case of `COc1cccc(C2C3=C(COC3=O)N(CCO)c3cc4c(cc32)CCC4)c1` (configuration not stated) it was “inactive”.
With `CCc1ccc2c(c1)N(CCO)C1=C(C(=O)OC1)C2c1ccc(Cl)c(Cl)c1` (configuration not stated), the inhibition result is “inactive”.
Regarding `CCc1ccc2c(c1)N(CCO)C1=C(C(=O)OC1)C2c1cc(OC)c(OC)c(OC)c1` (configuration not stated), the inhibition entry is “inactive”.
On the same count and under the same terms, in the case of `COc1ccc(C2C3=C(COC3=O)N(CCO)c3cc4c(cc32)OCO4)cc1OC` (configuration not stated) it was “inactive”; in that of `COc1ccc2c(c1)N(CCO)C1=C(C(=O)OC1)C2c1ccc(OC)c(OC)c1` (configuration not stated), “inactive”; in that of `COc1cc(C2C3=C(COC3=O)N(CCO)c3cc4c(cc32)OCO4)cc(OC)c1OC` (configuration not stated), “inactive”.
The same measure, in the same setting: in the case of `COc1ccc(C2C3=C(COC3=O)N(CCO)c3cc(OC)c(OC)cc32)cc1OC` (configuration not stated) it was 10%; in that of `O=C1OCC2=C1C(c1cccc(Cl)c1)c1cc3c(cc1N2CCO)OCO3` (configuration not stated), “inactive”; in that of `O=C1OCC2=C1C(c1ccccc1)c1cc3c(cc1N2CCO)OCO3` (configuration not stated), “inactive”.
`COc1ccc2c(c1)N(CCO)C1=C(C(=O)OC1)C2c1cc(OC)c(OC)c(OC)c1` (configuration not stated) showed an inhibition of 10%.
Still for that read-out and setting: the same measure for `COc1ccc(C2C3=C(COC3=O)N(CCO)c3cc(OC)ccc32)cc1` (configuration not stated): 10%.
Still for that read-out and setting: in the case of `COc1ccc2c(c1)N(CCO)C1=C(C(=O)OC1)C2c1cccc(Br)c1` (configuration not stated) it was 10%.
Still for that read-out and setting: in the case of `O=C1OCC2=C1C(c1cccc(Cl)c1)c1cc3c(cc1N2CCO)CCC3` (configuration not stated) it was “inactive”.
On to `COc1ccc(C2C3=C(COC3=O)N(CCO)c3cc4c(cc32)OCCO4)cc1` (configuration not stated), for which the inhibition result was “inactive”.
